According to ChEMBL document CHEMBL4699407, “Isoquinoline thiosemicarbazone displays potent anticancer activity with in vivo efficacy against aggressive leukemias” (RSC Med Chem, 2020):

Experiments:
MIA PaCa-2 [1] = assay: Cytotoxicity against human MIA PaCa2 cells assessed as reduction in cell viability in presence of Cu2+ incubated for 72 hrs by cell titer-glo luminescent cell viability assay; format: functional, cell-based; conditions: MIA PaCa-2, 72 h
Method in brief: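 Cells were grown in DMEM or RPMI with 10% FBS, without antibiotics, at 37 °C, 20% O2, 5% CO2. Adherent lines were seeded at 500 cells/well. Serially diluted compound was given with 20 μM Cu(II) (CuCl2) for 72 h; leukemia models received pre-formed 1:1 copper complex. ATP was read by CellTiter-Glo luminescence. IC50 is relative to DMSO-treated cells.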

MIA PaCa-2 [2] = assay: Cytotoxicity against human MIA PaCa2 cells assessed as reduction in cell viability 72 hrs by cell titer-glo luminescent cell viability assay; format: functional
Method in brief: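 MIAPACA2 cells in conventional medium without copper supplement got serially diluted compound for 72 h. ATP content was read by CellTiter-Glo, and IC90 (90% proliferation inhibition vs DMSO control) was calculated.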

SMILES | IC90 (MIA PaCa-2 [1]) [nM] | IC90 (MIA PaCa-2 [2]) [nM]
NC(=S)N/N=C/c1nccc2ccccc12 | 2210 | 
NC(=S)N/N=C/c1nccc2cc(F)ccc12 | 2040 | 
CNC(=S)NN=Cc1nccc2c(NC)cccc12 | 607 | 4240
CNc1c(F)ccc2c(C=NNC(=S)N(C)C)nccc12 | 38.4 | 272
CNC(=S)N/N=C/c1nccc2ccccc12 | 331 | 
NC(=S)N/N=C/c1ncc(F)c2ccccc12 | 2060 | 
CNC(=S)NN=Cc1nccc2c(N)cccc12 | 7080 | 11200
NC(=S)N/N=C/c1nccc2c(N)cccc12 | 71100 | 
CN(C)C(=S)NN=Cc1ncc(F)c2ccccc12 | 26.6 | 274
CNC(=S)N/N=C/c1ncc(F)c2ccccc12 | 114 | 
CNC(=S)N/N=C/c1nccc2cc(F)ccc12 | 233 | 
CNc1cccc2c(C=NNC(=S)N(C)C)ncc(F)c12 | 42.3 | 327
CNc1cccc2c(/C=N/NC(N)=S)nccc12 | 5330 | 
CN(C)C(=S)NN=Cc1nccc2ccccc12 | 73.7 | 29600
